Laboratory results published in ChEMBL document CHEMBL1155761, “Isolation and structure of five new cancer cell growth inhibitory bufadienolides from the Chinese traditional drug Ch'an Su” (J Nat Prod, 2001).
≈ marks a conversion by molar mass, not a printed value.

Tests used:
Assay type in all cases: functional, cell-based
KB = assay: Cytotoxicity against human KB cells after 72 hrs by MTT assay
Method in brief: (§1)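 Cells seeded per well in 0.2 mL culture medium: 2 × 10^4 cells for KB and HL-60, 5 × 10^3 cells for MH-60. Treated in triplicate with graded concentrations of test samples (5 µL added per well), then incubated 72 h at 37 °C in 5% CO2.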

HL-60 = assay: Cytotoxicity against human HL60 cells after 72 hrs by MTT assay; conditions: HL-60, 72 h; method in brief: as §1
MH60 = assay: Cytotoxicity against mouse MH60 cells after 72 hrs by MTT assay; conditions: MH60, 72 h; method in brief: as §1
BXPC-3 = assay: Cytotoxicity against human BxPC3 cells after 72 hrs by MTT assay; conditions: BXPC-3, 72 h
MCF7 = assay: Cytotoxicity against human MCF7 cells after 72 hrs by MTT assay; conditions: MCF7, 72 h
SF-268 = assay: Cytotoxicity against human SF268 cells after 72 hrs by MTT assay; conditions: SF-268, 72 h
NCI-H460 = assay: Cytotoxicity against human NCI-H460 cells after 72 hrs by MTT assay; conditions: NCI-H460, 72 h
KM-20L2 = assay: Cytotoxicity against human KM20L2 cells after 72 hrs by MTT assay; conditions: KM-20L2, 72 h
DU-145 = assay: Cytotoxicity against human DU145 cells after 72 hrs by MTT assay; conditions: DU-145, 72 h

## C[C@]12CC[C@H](O)C[C@H]1CC[C@@H]1[C@@H]2C[C@@H](O)[C@]2(C)[C@@H](c3ccc(=O)oc3)C[C@H]3O[C@]132
KB
  IC50: 0.97 µg/mL (≈ 2.42 µM)
HL-60
  IC50: 0.045 µg/mL (≈ 0.112 µM)
MH60
  IC50: > 25 µg/mL
BXPC-3
  IC50: 0.12 µg/mL (≈ 0.3 µM)
MCF7
  IC50: 0.066 µg/mL (≈ 0.165 µM)
SF-268
  IC50: 0.046 µg/mL (≈ 0.115 µM)
NCI-H460
  IC50: 0.017 µg/mL (≈ 0.0424 µM)
KM-20L2
  IC50: 0.012 µg/mL (≈ 0.03 µM)
DU-145
  IC50: 0.041 µg/mL (≈ 0.102 µM)

## C[C@]12CC[C@H]3[C@@H](CC[C@@H]4C[C@@H](O)CC[C@@]43C=O)[C@]13OC3[C@H](O)[C@@H]2c1ccc(=O)oc1 (some centres not stated)
KB
  IC50: 0.65 µg/mL (≈ 1.57 µM)
HL-60
  IC50: 3 µg/mL (≈ 7.24 µM)
MH60
  IC50: > 25 µg/mL
BXPC-3
  IC50: > 1 µg/mL
MCF7
  IC50: > 1 µg/mL
SF-268
  IC50: > 1 µg/mL
NCI-H460
  IC50: > 1 µg/mL
KM-20L2
  IC50: > 1 µg/mL
DU-145
  IC50: > 1 µg/mL

## C[C@]12[C@H](CC[C@@H]3[C@@H]1CC[C@]1(C)[C@@H](c4ccc(=O)oc4)CC[C@]31O)C[C@@H](O)C[C@H]2O
KB
  IC50: 0.19 µg/mL (≈ 0.472 µM)
HL-60
  IC50: < 0.01 µg/mL
MH60
  IC50: > 25 µg/mL
BXPC-3
  IC50: 0.024 µg/mL (≈ 0.0596 µM)
MCF7
  IC50: 0.012 µg/mL (≈ 0.0298 µM)
SF-268
  IC50: 0.0044 µg/mL (≈ 0.0109 µM)
NCI-H460
  IC50: 0.014 µg/mL (≈ 0.0348 µM)
KM-20L2
  IC50: 0.011 µg/mL (≈ 0.0273 µM)
DU-145
  IC50: 0.005 µg/mL (≈ 0.0124 µM)

## C[C@]12CC[C@H]3[C@@H](CC[C@@H]4C[C@@H](O)CC[C@@]43C=O)[C@@]1(O)CC[C@@H]2c1ccc(=O)oc1
HL-60
  IC50: < 0.01 µg/mL
MH60
  IC50: > 25 µg/mL
BXPC-3
  IC50: 0.014 µg/mL (≈ 0.035 µM)
MCF7
  IC50: 0.0072 µg/mL (≈ 0.018 µM)
SF-268
  IC50: 0.0047 µg/mL (≈ 0.0117 µM)
NCI-H460
  IC50: 0.018 µg/mL (≈ 0.0449 µM)
KM-20L2
  IC50: 0.0082 µg/mL (≈ 0.0205 µM)
DU-145
  IC50: 0.0046 µg/mL (≈ 0.0115 µM)

## C[C@]12CC[C@H](OC=O)C[C@H]1CC[C@@H]1[C@@H]2CC[C@]2(C)[C@@H](c3ccc(=O)oc3)C[C@H]3O[C@]132
KB
  IC50: 3.4 µg/mL (≈ 8.24 µM)
HL-60
  IC50: 1 µg/mL (≈ 2.42 µM)
MH60
  IC50: 8.1 µg/mL (≈ 19.6 µM)
BXPC-3
  IC50: 1.6 µg/mL (≈ 3.88 µM)
MCF7
  IC50: 0.6 µg/mL (≈ 1.45 µM)
SF-268
  IC50: 0.38 µg/mL (≈ 0.921 µM)
NCI-H460
  IC50: 0.53 µg/mL (≈ 1.28 µM)
KM-20L2
  IC50: 0.54 µg/mL (≈ 1.31 µM)
DU-145
  IC50: 0.42 µg/mL (≈ 1.02 µM)

## CC(=O)O[C@H]1[C@H]2O[C@]23[C@@H]2C[C@H](O)[C@@H]4C[C@@H](O)CC[C@]4(C)[C@H]2CC[C@]3(C)[C@H]1c1ccc(=O)oc1
KB
  IC50: 0.87 µg/mL (≈ 1.9 µM)
HL-60
  IC50: 0.038 µg/mL (≈ 0.0829 µM)
MH60
  IC50: > 25 µg/mL
BXPC-3
  IC50: 0.46 µg/mL (≈ 1 µM)
MCF7
  IC50: 0.36 µg/mL (≈ 0.785 µM)
SF-268
  IC50: 0.32 µg/mL (≈ 0.698 µM)
NCI-H460
  IC50: 0.74 µg/mL (≈ 1.61 µM)
KM-20L2
  IC50: 0.28 µg/mL (≈ 0.611 µM)
DU-145
  IC50: 0.21 µg/mL (≈ 0.458 µM)

## C[C@]12CC[C@H]3[C@@H](CC[C@@H]4C[C@@H](O)CC[C@@]43CO)[C@]13O[C@@H]3C[C@@H]2c1ccc(=O)oc1
KB
  IC50: 1.2 µg/mL (≈ 3 µM)
HL-60
  IC50: 0.48 µg/mL (≈ 1.2 µM)
MH60
  IC50: > 25 µg/mL
BXPC-3
  IC50: 0.63 µg/mL (≈ 1.57 µM)
MCF7
  IC50: 0.33 µg/mL (≈ 0.824 µM)
SF-268
  IC50: 0.25 µg/mL (≈ 0.624 µM)
NCI-H460
  IC50: 0.44 µg/mL (≈ 1.1 µM)
KM-20L2
  IC50: 0.45 µg/mL (≈ 1.12 µM)
DU-145
  IC50: 0.38 µg/mL (≈ 0.949 µM)

## CC(=O)O[C@H]1C[C@]2(O)[C@@H]3CC[C@]4(O)C[C@@H](O)CC[C@]4(C)[C@H]3CC[C@]2(C)[C@H]1c1ccc(=O)oc1
KB
  IC50: 0.2 µg/mL (≈ 0.434 µM)
HL-60
  IC50: < 0.01 µg/mL
MH60
  IC50: > 25 µg/mL
BXPC-3
  IC50: 0.11 µg/mL (≈ 0.239 µM)
MCF7
  IC50: 0.046 µg/mL (≈ 0.0999 µM)
SF-268
  IC50: 0.033 µg/mL (≈ 0.0717 µM)
NCI-H460
  IC50: 0.048 µg/mL (≈ 0.104 µM)
KM-20L2
  IC50: 0.034 µg/mL (≈ 0.0738 µM)
DU-145
  IC50: 0.024 µg/mL (≈ 0.0521 µM)

## CC(=O)O[C@H]1[C@H]2O[C@]23[C@@H]2CC[C@@H]4C[C@@H](O)CC[C@]4(C)[C@H]2C[C@@H](O)[C@]3(C)[C@H]1c1ccc(=O)oc1
KB
  IC50: 0.79 µg/mL (≈ 1.72 µM)
HL-60
  IC50: < 0.01 µg/mL
MH60
  IC50: > 25 µg/mL

## C[C@]12CC[C@H]3[C@@H](CC[C@@H]4C[C@@H](O)CC[C@@]43CO)[C@]13O[C@@H]3[C@H](O)[C@@H]2c1ccc(=O)oc1
KB
  IC50: 3.9 µg/mL (≈ 9.36 µM)
HL-60
  IC50: 0.49 µg/mL (≈ 1.18 µM)
MH60
  IC50: > 25 µg/mL

## C[C@]12CC[C@H](O)C[C@H]1CC[C@@H]1[C@@H]2CC[C@]2(C)[C@@H](c3ccc(=O)oc3)CC[C@]12O [BUFALIN]
KB
  IC50: 0.67 µg/mL (≈ 1.73 µM)
HL-60
  IC50: < 0.01 µg/mL
MH60
  IC50: > 25 µg/mL

## C[C@]12CC[C@H](O)C[C@H]1CC[C@@H]1[C@@H]2CC[C@]2(C)[C@@H](c3ccc(=O)oc3)C[C@H]3O[C@]132 [BUFOGENIN]
KB
  IC50: 1.3 µg/mL (≈ 3.38 µM)
HL-60
  IC50: 0.5 µg/mL (≈ 1.3 µM)
MH60
  IC50: 10 µg/mL (≈ 26 µM)

## CC(=O)O[C@H]1C[C@]2(O)[C@@H]3CC[C@@H]4C[C@@H](O)CC[C@]4(C)[C@H]3CC[C@]2(C)[C@H]1c1ccc(=O)oc1 [BUFOTALIN]
KB
  IC50: 0.19 µg/mL (≈ 0.427 µM)
HL-60
  IC50: < 0.01 µg/mL
MH60
  IC50: > 25 µg/mL

## CC(=O)O[C@H]1[C@H]2O[C@]23[C@@H]2CC[C@@H]4C[C@@H](O)CC[C@]4(C)[C@H]2CC[C@]3(C)[C@H]1c1ccc(=O)oc1 [CINOBUFAGIN]
KB
  IC50: 0.21 µg/mL (≈ 0.475 µM)
HL-60
  IC50: < 0.01 µg/mL
MH60
  IC50: > 25 µg/mL

## CC(=O)O[C@H]1[C@H]2O[C@]23[C@@H]2CC[C@]4(O)C[C@@H](O)CC[C@]4(C)[C@H]2CC[C@]3(C)[C@H]1c1ccc(=O)oc1 [CINOBUFOTALIN]
KB
  IC50: 0.37 µg/mL (≈ 0.807 µM)
HL-60
  IC50: 0.047 µg/mL (≈ 0.102 µM)
MH60
  IC50: > 25 µg/mL

## C[C@]12CC[C@H](O)C[C@H]1CC[C@@H]1[C@@H]2CC[C@]2(C)[C@@H](c3ccc(=O)oc3)[C@@H](O)C[C@]12O [DESACETYLBUFOTALIN]
KB
  IC50: 0.79 µg/mL (≈ 1.96 µM)
HL-60
  IC50: 0.025 µg/mL (≈ 0.0621 µM)
MH60
  IC50: > 25 µg/mL

## C[C@]12CC[C@H](O)C[C@H]1CC[C@@H]1[C@@H]2CC[C@]2(C)[C@@H](c3ccc(=O)oc3)[C@@H](O)[C@H]3O[C@]132 [DESACETYLCINOBUFAGIN]
KB
  IC50: 0.44 µg/mL (≈ 1.1 µM)
HL-60
  IC50: 1 µg/mL (≈ 2.5 µM)
MH60
  IC50: > 25 µg/mL

## C[C@]12CC[C@H](O)C[C@@]1(O)CC[C@@H]1[C@@H]2CC[C@]2(C)[C@@H](c3ccc(=O)oc3)[C@@H](O)[C@H]3O[C@]132 [DESACETYLCINOBUFOTALIN]
KB
  IC50: 10 µg/mL (≈ 24 µM)
HL-60
  IC50: 4.3 µg/mL (≈ 10.3 µM)
MH60
  IC50: > 25 µg/mL

## C[C@]12CC[C@H](O)C[C@H]1CC[C@@H]1[C@@H]2[C@H](O)C[C@]2(C)[C@@H](c3ccc(=O)oc3)CC[C@]12O [GAMABUFOTALIN]
KB
  IC50: 0.75 µg/mL (≈ 1.86 µM)
HL-60
  IC50: 0.014 µg/mL (≈ 0.0348 µM)
MH60
  IC50: > 25 µg/mL

## C[C@]12CC[C@H](O)C[C@@]1(O)CC[C@@H]1[C@@H]2CC[C@]2(C)[C@@H](c3ccc(=O)oc3)CC[C@]12O [TELOCINOBUFAGIN]
KB
  IC50: 1.3 µg/mL (≈ 3.23 µM)
HL-60
  IC50: < 0.01 µg/mL
MH60
  IC50: > 25 µg/mL
